Data: ChEMBL document CHEMBL4376862, “Synthesis and evaluation of novel chlorophyll a derivatives as potent photosensitizers for photodynamic therapy” (Eur J Med Chem, 2020)
Calls of active or inactive are those of the source. The calls are words filed in the database; no cut-off is given here.

Assays:
[1] = Dark toxicity in human A549 cells assessed as reduction in cell viability incubated under dark for 24 hrs measured after 48 hrs by MTT assay; format: cell-based; settings: read-out: TC50
Procedure, shortened: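 A549 cells seeded at 5×10^4 cells/100 µL per well for 24 h, treated in the dark with […] (so in the source) for 24 h; MTT added 4 h, absorbance 570 nm, 48 h later; viability as OD treated/OD control; triplicate, mean ± SD.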

[2] = Induction of ROS generation in DMF solution assessed as slope of the photodegradation rate of DPBF at 2 uM followed by irradiation measured every 10 secs by spectrophotometric analysis; format: functional
[3] = Octanol/water partition coefficient, logP of compound by shake flask method; format: physicochemical
Procedure, shortened: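 Shake-flask method: equilibrium concentrations in octanol and water measured by UV-vis absorbance; log P taken as log of octanol/water concentration ratio (mg/L).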

A549 [4] = experiment: Phototoxicity against human A549 cells assessed as reduction in cell proliferation irradiated with 1 J/cm2 of 650 nanometer laser light preincubated for 24 hrs measured after 48 hrs by MTT assay; format: functional, cell-based; settings: A549, light or radiation study
Procedure, shortened: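 A549 cells seeded 5×10^4 cells/100 µL per well, given […] for 24 h, then 650 nm semiconductor laser at 1 J/cm2 (25 mW/cm2, 40 s); MTT 4 h, absorbance 570 nm; viability vs control; triplicate, mean ± SD.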

[5] = Absorption property of compound in DMSO assessed as strong absorption wavelength at 1 x 10^-3 M by UV-spectra analysis; format: physicochemical; settings: 1000 µM
Procedure, shortened: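 Stocks 1 mM in DMSO; spectra run over […] range (units as printed), 300–800 nm in 1 nm steps, room temperature, quartz cuvettes, UV-vis spectrophotometer.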

[6] = Drug uptake in human A549 cells incubated upto 24 hrs by fluorescence spectrophotometer analysis; format: ADME, cell-based; settings: a549, 24 h
Procedure, shortened: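 A549 cells (F-12K, 10% FBS, 37 °C, 5% CO2) grown in 24 wells and exposed to photosensitizer for 0.5, 1, 2, 4, 8, 12 or 24 h; cells harvested by digestion, fluorescence read on a spectrophotometer.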

A549 [7] = experiment: Photodynamic antitumor activity against human A549 cells xenografted in BALB/c nude mouse assessed as decrease in tumor weight at 0.3 mg/kg, iv followed by laser light irradiation at 120 J/cm2 measured after 14 days; format: functional
Procedure, shortened: (§1)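 Male BALB/c nude mice (5–6 weeks, 14–16 g) given 2×10^6 A549 cells s.c. in 0.2 mL PBS; at 6–7 mm tumors randomized into ten groups; drug via tail vein, 650 nm diode laser 120 J/cm2 at 180 mW/cm2 24 h later; caliper volume a×b²/2, followed 14 days.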

[8] = Therapeutic index, ratio of TC50 for human A549 cells under dark to IC50 for human A549 cells irradiated with 1 J/cm2 of 650 nanometer laser light; format: toxicity, cell-based; settings: read-out: TI
Procedure, shortened: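 A549 cells (F-12K, 10% FBS, 37 °C, 5% CO2) seeded 24 h, then exposed to 0–10 photosensitizer for 24 h. Dark arm: MTT 48 h later. Light arm: 650 nm laser, 1 J/cm2 (25 mW/cm2, 40 s), then MTT. A570 viability relative to control, triplicate. Ratio = dark TC50 / irradiated IC50.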

[9] = Emission property of a compound in DMSO assessed as red shift at 5 uM on excitation with light at 410 to 415 nm by 3D fluorescence spectra analysis; format: physicochemical
Procedure, shortened: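 Stock 1 mM in DMSO, measured at […] (so in the source); excitation scanned 350–640 nm, emission 600–750 nm, 1 nm steps, room temperature, quartz cuvettes; 3D fluorescence matrix spectra recorded.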

[10] = Induction of ROS generation in DMF solution assessed as ROS quantum yield at 2 uM followed by irradiation measured every 10 secs by spectrophotometric analysis; format: functional
Mus musculus [11] = experiment: Phototoxicity in ICR mouse assessed as change in auricles 0.45 mg/kg, iv in presence of 10 mW/cm2 light irradiation for 10 mins upto 7 days measured after 1day of light irradiation by H and E staining based microscopic analysis; format: organism-based; settings: in vivo
Cavia porcellus [12] = experiment: Phototoxicity in guinea pig assessed as change in back skin weight 4.5 mg/kg, iv followed by 10 mW/cm2 light irradiation for 10 mins measured after 1day of light irradiation (reference value: 72.4 +/- 3.1 mg); format: organism-based; settings: in vivo, 24 h
Mus musculus [13] = experiment: Phototoxicity in ICR mouse assessed as ear weight at 0.45 mg/kg, iv followed by 10 mW/cm2 light irradiation for 10 mins at 7 days after drug challenge measured after 1 day of light irradiation (13.2 +/- 1.6 mg); format: organism-based; settings: in vivo
Mus musculus [14] = experiment: Phototoxicity in ICR mouse assessed as ear weight at 0.45 mg/kg, iv followed by 10 mW/cm2 light irradiation for 10 mins at 5 days after drug challenge measured after 1 day of light irradiation (reference value: 12.9 +/- 1.4 mg); format: organism-based; settings: in vivo
Mus musculus [15] = experiment: Phototoxicity in ICR mouse assessed as ear weight at 0.45 mg/kg, iv followed by 10 mW/cm2 light irradiation for 10 mins at 1 day after drug challenge measured after 1 day of light irradiation (reference value: 12.6 +/- 1.2 mg); format: organism-based; settings: in vivo
Cavia porcellus [16] = experiment: Phototoxicity in guinea pig assessed as change in right ear weight 4.5 mg/kg, iv followed by 10 mW/cm2 light irradiation for 10 mins measured after 1 day of light irradiation (reference value: 40.4 +/- 2.4 mg); format: organism-based; settings: in vivo
Mus musculus [17] = experiment: Phototoxicity in ICR mouse assessed as change in exposed neck skin 0.45 mg/kg, iv in presence of 10 mW/cm2 light irradiation for 10 mins upto 7 days measured after 1day of light irradiation by H and E staining based microscopic analysis; format: organism-based; settings: in vivo
Cavia porcellus [18] = experiment: Phototoxicity in guinea pig assessed as change in left ear weight 4.5 mg/kg, iv followed by 10 mW/cm2 light irradiation for 10 mins measured after 1 day of light irradiation (reference value: 39.2 +/- 1.8 mg); format: organism-based; settings: in vivo
Mus musculus [19] = experiment: Phototoxicity in ICR mouse assessed as ear weight at 0.45 mg/kg, iv followed by 10 mW/cm2 light irradiation for 10 mins at 3 days after drug challenge measured after 1 day of light irradiation (reference value: 12.8 +/- 1.5 mg); format: organism-based; settings: in vivo
[20] = Absorption property of compound in DMSO assessed as Q band absorption at 1 x 10^-3 mM by UV-spectra analysis; settings: 1 µM
Mus musculus [21] = experiment: Phototoxicity in ICR mouse assessed as change in skin of the backs 0.45 mg/kg, iv in presence of 10 mW/cm2 light irradiation for 10 mins upto 7 days measured after 1 day of light irradiation by H and E staining based microscopic analysis; format: organism-based; settings: in vivo
A549 [22] = experiment: Photodynamic antitumor activity against human A549 cells xenografted in BALB/c nude mouse assessed as reduction in tumor volume at 0.3 mg/kg, iv incubated for 24 hrs followed by laser light irradiation at 120 J/cm2 measured up to 14 days; format: functional, organism-based; procedure, shortened: as §1
A549 [23] = experiment: Photodynamic antitumor activity against human A549 cells xenografted in BALB/c nude mouse assessed as survival time at 0.3 mg/kg, iv incubated for 24 hrs followed by laser light irradiation at 120 J/cm2 measured up to 70 days; format: functional, organism-based
Procedure, shortened: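 Nude mice bearing A549 xenografts, 0.3 mg/kg drug i.v. then 650 nm laser 120 J/cm2 at 180 mW/cm2 after 24 h; survival shown as Kaplan-Meier with log-rank test, n = 5.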

Cavia porcellus [24] = experiment: Phototoxicity in guinea pig assessed as change in auricles of left ear at 4.5 mg/kg, iv in presence of 10 mW/cm2 light irradiation for 10 mins measured after 1day of light irradiation by H and E staining based microscopic analysis; format: organism-based; settings: in vivo
Cavia porcellus [25] = experiment: Phototoxicity in guinea pig assessed as change in back skin at 4.5 mg/kg, iv in presence of 10 mW/cm2 light irradiation for 10 mins measured after 1day of light irradiation by H and E staining based microscopic analysis; format: organism-based; settings: in vivo
A549 [26] = experiment: Photodynamic antitumor activity against human A549 cells xenografted in BALB/c nude mouse assessed as increase in tumor tissue damage at 0.3 mg/kg, iv incubated for 24 hrs followed by laser light irradiation at 120 J/cm2 measured up to 14 days; format: functional, organism-based; procedure, shortened: as §1

| SMILES | CC50 at 24 h [1] [nM] | K [2] [s⁻¹] | logP [3] | IC50 (A549 [4]) [nM] | Activity [5] | Drug uptake [6] | Activity (A549 [7]) [g] | selectivity ratio [8] | Activity [9] [nm] | Ratio [10] | other results |
| --- | --- | --- | --- | --- | --- | --- | --- | --- | --- | --- | --- |
| CCCOC(C)c1c(C)c2cc3nc(c4c5[nH]c(cc6nc(cc1[nH]2)C(C)=C6CC)c(C)c5C(=O)C4)[C@@H](CCC(=O)NCC(=O)CCC(=O)O)[C@@H]3C (some centres not stated) | 2660 | 0.018 | 2.34 | 500 | 660 to 670 nm | Active | 0.0495 | 5.32 | 661 to 669 | 0.9 | – |
| CCC1=C(C)c2cc3[nH]c(cc4nc(c5c6[nH]c(cc1n2)c(C)c6C(=O)C5)[C@@H](CCC(=O)NCC(=O)CCC(=O)O)[C@@H]4C)c(C)c3C(C)OC (some centres not stated) | 2680 | 0.0195 | 1.91 | 590 | 660 to 670 nm | Active | 0.1265 | 4.54 | 661 to 669 | 0.975 | – |
| CCCCCCOC(C)c1c(C)c2cc3nc(c4c5[nH]c(cc6nc(cc1[nH]2)C(C)=C6CC)c(C)c5C(=O)C4)[C@@H](CCC(=O)NCC(=O)CCC(=O)O)[C@@H]3C (some centres not stated) | 1010 | 0.0363 | 2.67 | 80 | 660 to 670 nm | Active | 0 | 12.6 | 661 to 669 | 1.81 | – |
| C=Cc1c(C)c2cc3nc(c4c5[nH]c(cc6nc(cc1[nH]2)C(C)=C6CC)c(C)c5C(=O)C4)[C@@H](CCC(=O)O)[C@@H]3C [PYROPHEOPHORBIDE A] | – | 0.0081 | 3.77 | – | Active | – | – | – | 661 to 669 | 0.405 | Activity (Mus musculus [11]): Non-Toxic; Activity (Cavia porcellus [12]): 100.3 mg; Activity (Mus musculus [13]): 13.3 mg; Activity (Mus musculus [14]): 13.2 mg; Activity (Mus musculus [15]): 13.1 mg; Activity (Cavia porcellus [16]): 59.2 mg; Activity (Mus musculus [17]): Non-Toxic; Activity (Cavia porcellus [18]): 57.2 mg; Activity (Mus musculus [19]): 12.7 mg |
| CCC1=C(C)c2cc3[nH]c(cc4nc(c5c6[nH]c(cc1n2)c(C)c6C(=O)C5)[C@@H](CCC(=O)NCC(=O)CCC(=O)O)[C@@H]4C)c(C)c3C(C)OCCOC (some centres not stated) | 5650 | 0.0162 | 1.82 | 760 | 660 to 670 nm | Active | 0.2431 | 7.43 | 661 to 669 | 0.81 | – |
| CCCOCCOC(C)c1c(C)c2cc3nc(c4c5[nH]c(cc6nc(cc1[nH]2)C(C)=C6CC)c(C)c5C(=O)C4)[C@@H](CCC(=O)NCC(=O)CCC(=O)O)[C@@H]3C (some centres not stated) | 4000 | 0.0329 | 2.22 | 1170 | 660 to 670 nm | Active | 0.1154 | 3.42 | 661 to 669 | 1.65 | – |
| CCCCCOC(C)c1c(C)c2cc3nc(c4c5[nH]c(cc6nc(cc1[nH]2)C(C)=C6CC)c(C)c5C(=O)C4)[C@@H](CCC(=O)NCC(=O)CCC(=O)O)[C@@H]3C (some centres not stated) | 1040 | 0.0353 | 2.61 | 100 | 660 to 670 nm | Active | 0 | 10.4 | 661 to 669 | 1.76 | – |
| C=Cc1c(C)c2cc3nc(c4c5[nH]c(cc6nc(cc1[nH]2)C(C)=C6CC)c(C)c5C(=O)C4)[C@@H](CCC(=O)NCC(=O)CCC(=O)O)[C@@H]3C | 3190 | 0.0251 | 2.28 | 2010 | 660 to 670 nm | Active | 0.2826 | 1.59 | 661 to 669 | 1.25 | Activity [20]: 669 nm |
| CCOC(C)c1c(C)c2cc3nc(c4c5[nH]c(cc6nc(cc1[nH]2)C(C)=C6CC)c(C)c5C(=O)C4)[C@@H](CCC(=O)NCC(=O)CCC(=O)O)[C@@H]3C (some centres not stated) | 3270 | 0.0161 | 2.16 | 690 | 660 to 670 nm | Active | 0.0527 | 4.74 | 661 to 669 | 0.805 | – |
| CCCCCCOC(C)c1c(C)c2cc3nc(c4c5[nH]c(cc6nc(cc1[nH]2)C(C)=C6CC)c(C)c5C(=O)C4)[C@@H](CCC(=O)O)[C@@H]3C (some centres not stated) [HPPH] | 1950 | 0.0357 | – | 330 | – | – | 0.0212 | 5.91 | 661 to 669 | 1.78 | Activity (Mus musculus [21]): Non-Toxic; Activity (A549 [22]): Active; Activity (A549 [23]): Active; Activity (Cavia porcellus [24]): Non-Toxic; Activity (Mus musculus [11]): Non-Toxic; Activity (Cavia porcellus [12]): 74.1 mg; Activity (Mus musculus [13]): 13.2 mg; Activity (Mus musculus [14]): 13.1 mg; Activity (Mus musculus [15]): 12.8 mg; Activity (Cavia porcellus [16]): 42.2 mg; Activity (Mus musculus [17]): Non-Toxic; Activity (Cavia porcellus [18]): 42.6 mg; Activity (Mus musculus [19]): 13.3 mg; Activity (Cavia porcellus [25]): Non-Toxic; Activity (A549 [26]): Active |
